Experimental data published in ChEMBL document CHEMBL4400513, “Aurone derivatives as promising antibacterial agents against resistant Gram-positive pathogens” (Eur J Med Chem, 2019).
pIC50: −log10 of the molar value. Values after ≈ are worked out from the molar mass of the structure shown.

Legend:
Pseudomonas aeruginosa = assay: Antimicrobial activity against Pseudomonas aeruginosa after 18 to 24 hrs in aerobic condition by two-fold serial dilutions method; format: functional
Method in brief: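 Colonies grown overnight (~16 h) in Mueller-Hinton broth at 37 °C, 200 rpm, diluted 1/100 and grown to log phase (OD600 ~0.6), then diluted to ~10^5 bacteria/mL. Exposed to 0 to 500 µM in 1:2 series (0.2% DMSO final control), aerobic, 37 °C, 18–24 h. OD600 read; MIC = lowest concentration without visible growth; n = 3.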

Staphylococcus aureus = assay: Antimicrobial activity against methicillin-resistant Staphylococcus aureus after 18 to 24 hrs in aerobic condition by two-fold serial dilutions method; format: functional
Method in brief: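 Strains grown on LB at 37 °C aerobically, then in Mueller-Hinton broth overnight at 200 rpm and brought to log phase (OD600 ~0.6). About 10^5 bacteria/mL exposed to two-fold serial dilutions 0–500 µM, DMSO 0.2% final as control. Aerobic incubation at 37 °C for 18–24 h; OD600 read; MIC = lowest concentration inhibiting visible growth. n = 3.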

IMR-90 = assay: Cytotoxicity against human IMR90 cells assessed as reduction in cell viability after 48 hrs by Resazurin dye-based assay; conditions: for pIC50: Homo sapiens, IMR-90, 48 h; for Activity: human, imr-90, 48 h
Method in brief: (§1)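 Normal human lung epithelial (BEAS-2B) and lung fibroblast (IMR-90) cells were grown in DMEM with 10% FCS. Cells were seeded at ~10^4/well, grown to confluence (48–72 h), then exposed to increasing concentrations for 48 h at 37 °C, 5% CO2, with 0.2% DMSO as control. Resazurin was added for 4 h and fluorescence read at 530/590 nm. Viability was normalized to DMSO wells and IC50 calculated.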

BEAS-2B = assay: Cytotoxicity against human BEAS2B cells assessed as reduction in cell viability after 48 hrs by Resazurin dye-based assay; conditions: for pIC50: Homo sapiens, BEAS-2B; for Activity: human, beas-2b; method in brief: as §1

## O=C1/C(=C/c2ccc(O)cc2)Oc2cc(O)cc(O)c21
Pseudomonas aeruginosa
  MIC: > 500 µM
Staphylococcus aureus
  MIC: 62.5 to 125 µM (≈ 16.9 to 33.8 µg/mL)

## O=C1/C(=C/c2ccccc2)Oc2cccc(O)c21
Pseudomonas aeruginosa
  MIC: > 500 µM
Staphylococcus aureus
  MIC: > 500 µM

## O=C1/C(=C/c2ccccc2)Oc2c(O)cccc21
Pseudomonas aeruginosa
  MIC: > 500 µM
Staphylococcus aureus
  MIC: > 500 µM

## COc1cc(OC)c2c(c1)O/C(=C\c1ccccc1O)C2=O
Pseudomonas aeruginosa
  MIC: > 500 µM
Staphylococcus aureus
  MIC: > 500 µM

## O=C1/C(=C/c2ccc(O)cc2)Oc2cccc(O)c21
Pseudomonas aeruginosa
  MIC: > 500 µM
Staphylococcus aureus
  MIC: 125 to 250 µM (≈ 31.8 to 63.6 µg/mL)

## COc1cc(OC)c(/C=C2\Oc3cccc(O)c3C2=O)c(OC)c1
Pseudomonas aeruginosa
  MIC: > 500 µM
Staphylococcus aureus
  MIC: 250 µM (≈ 82.1 µg/mL)

## CC(C)c1ccc(/C=C2\Oc3cccc(O)c3C2=O)cc1
Pseudomonas aeruginosa
  MIC: > 500 µM
Staphylococcus aureus
  MIC: > 500 µM

## CN1CCN(c2ccc(/C=C3\Oc4cc(O)ccc4C3=O)cc2)CC1
Pseudomonas aeruginosa
  MIC: > 500 µM
Staphylococcus aureus
  MIC: > 500 µM

## COc1ccc(/C=C2\Oc3cc(OC)cc(OC)c3C2=O)c(OC)c1
Pseudomonas aeruginosa
  MIC: > 500 µM
Staphylococcus aureus
  MIC: > 500 µM

## Cc1ccc(/C=C2\Oc3cccc(O)c3C2=O)c(C)c1
Pseudomonas aeruginosa
  MIC: > 500 µM
Staphylococcus aureus
  MIC: > 500 µM

## O=C1/C(=C/c2ccc(O)c(O)c2)Oc2cccc(O)c21
Pseudomonas aeruginosa
  MIC: > 500 µM
Staphylococcus aureus
  MIC: 125 to 250 µM (≈ 33.8 to 67.6 µg/mL)

## O=C1/C(=C/c2ccc(C3CCCCC3)cc2)Oc2cc(O)cc(O)c21
Pseudomonas aeruginosa
  MIC: > 500 µM
Staphylococcus aureus
  MIC: 7.8 µM (≈ 2.62 µg/mL)
IMR-90
  pIC50: 4.51
  Activity: Dose-dependent effect
BEAS-2B
  pIC50: 4.48
  Activity: Dose-dependent effect

## CCCCc1ccc(/C=C2\Oc3cc(O)cc(O)c3C2=O)cc1
Pseudomonas aeruginosa
  MIC: > 500 µM
Staphylococcus aureus
  MIC: 15.6 to 31.2 µM (≈ 4.84 to 9.7 µg/mL)
IMR-90
  pIC50: 4.10
  Activity: Dose-dependent effect
BEAS-2B
  pIC50: 4.05
  Activity: Dose-dependent effect

## O=C1/C(=C/c2ccccc2)Oc2ccccc21 [(Z)-AURONE]
Pseudomonas aeruginosa
  MIC: > 500 µM
Staphylococcus aureus
  MIC: > 500 µM

## CCc1ccc(/C=C2\Oc3cccc(O)c3C2=O)cc1
Pseudomonas aeruginosa
  MIC: > 500 µM
Staphylococcus aureus
  MIC: 62.5 to 125 µM (≈ 16.6 to 33.3 µg/mL)

## O=C1/C(=C/c2ccc(O)cc2)Oc2cc(O)ccc21
Pseudomonas aeruginosa
  MIC: > 500 µM
Staphylococcus aureus
  MIC: > 500 µM

## O=C1/C(=C/c2ccc(O)c(O)c2)Oc2c(O)cccc21
Pseudomonas aeruginosa
  MIC: > 500 µM
Staphylococcus aureus
  MIC: 125 to 250 µM (≈ 33.8 to 67.6 µg/mL)

## O=C1/C(=C/c2cccc(O)c2)Oc2cc(O)ccc21
Pseudomonas aeruginosa
  MIC: > 500 µM
Staphylococcus aureus
  MIC: > 500 µM

## O=C1/C(=C/c2ccc(O)cc2)Oc2ccccc21
Pseudomonas aeruginosa
  MIC: > 500 µM
Staphylococcus aureus
  MIC: > 500 µM

## O=C1/C(=C/c2cc(O)c(O)c(O)c2)Oc2c(O)cccc21
Pseudomonas aeruginosa
  MIC: > 500 µM
Staphylococcus aureus
  MIC: 125 to 250 µM (≈ 35.8 to 71.6 µg/mL)

## O=C1/C(=C/c2ccccc2O)Oc2cc(O)ccc21
Pseudomonas aeruginosa
  MIC: > 500 µM
Staphylococcus aureus
  MIC: > 500 µM

## COc1cccc(OC)c1/C=C1\Oc2cccc(O)c2C1=O
Pseudomonas aeruginosa
  MIC: > 500 µM
Staphylococcus aureus
  MIC: 250 µM (≈ 74.6 µg/mL)

## CN1CCN(c2ccc(/C=C3\Oc4cccc(O)c4C3=O)cc2)CC1
Pseudomonas aeruginosa
  MIC: > 500 µM
Staphylococcus aureus
  MIC: > 500 µM

## COc1ccc2c(c1)O/C(=C\c1ccc(OC)c(OC)c1)C2=O
Pseudomonas aeruginosa
  MIC: > 500 µM
Staphylococcus aureus
  MIC: > 500 µM

## O=C1/C(=C/c2cccc(O)c2O)Oc2c(O)cccc21
Pseudomonas aeruginosa
  MIC: > 500 µM
Staphylococcus aureus
  MIC: 250 µM (≈ 67.6 µg/mL)

## CCCCc1ccc(/C=C2\Oc3cccc(O)c3C2=O)cc1
Pseudomonas aeruginosa
  MIC: > 500 µM
Staphylococcus aureus
  MIC: > 500 µM

## O=C(O)c1ccc(/C=C2\Oc3c(O)cccc3C2=O)cc1
Pseudomonas aeruginosa
  MIC: > 500 µM
Staphylococcus aureus
  MIC: > 500 µM

## CCCCc1ccc(/C=C2\Oc3cc(OC)cc(OC)c3C2=O)cc1
Pseudomonas aeruginosa
  MIC: > 500 µM
Staphylococcus aureus
  MIC: > 500 µM

## O=C1/C(=C/c2cccc(O)c2)Oc2cc(O)cc(O)c21
Pseudomonas aeruginosa
  MIC: > 500 µM
Staphylococcus aureus
  MIC: 125 to 250 µM (≈ 33.8 to 67.6 µg/mL)

## COc1cc(OC)c2c(c1)O/C(=C\c1ccc(C)cc1C)C2=O
Pseudomonas aeruginosa
  MIC: > 500 µM
Staphylococcus aureus
  MIC: > 500 µM

## CC(C)(C)c1ccc(/C=C2\Oc3cccc(O)c3C2=O)cc1
Pseudomonas aeruginosa
  MIC: > 500 µM
Staphylococcus aureus
  MIC: > 500 µM
